From ChEMBL document CHEMBL3232959, “Design, synthesis and biological evaluation of small-azo-dyes as potent Vesicular Glutamate Transporters inhibitors” (Eur J Med Chem, 2014)
Activity calls are given as the source filed them. The rule behind the calls is not given here.

Assays:
[1] = species: Rattus norvegicus; assay: Inhibition of rat brain VGLUT assessed as inhibition of [3H]glutamate uptake into vesicles at 250 uM after 10 mins by scintillation spectrophotometry
[2] = species: Rattus norvegicus; assay: Inhibition of rat brain VGLUT assessed as inhibition of [3H]glutamate uptake into vesicles at 20 uM after 10 mins by scintillation spectrophotometry
Method in brief: (§1)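 Crude rat synaptic vesicles were incubated at 37 °C in 10 mM HEPES-KOH pH 7.4 with 4 mM MgSO4, 4 mM KCl, 1 mM L-aspartate and test compound in DMSO. Uptake was started with ATP/Glu containing [3H]Glu and run for 10 min. It was stopped with ice-cold buffer, GF/C filtered, washed 4 times and counted by scintillation. Blanks without ATP or with CCCP/Trypan Blue were subtracted to give ATP-dependent uptake. At least triplicate.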

[3] = Inhibition of rat brain VGLUT assessed as inhibition of [3H]glutamate uptake into vesicles after 10 mins by scintillation spectrophotometry; method in brief: as §1
[4] = target: Synaptic vesicular amine transporter VMAT2 (Rattus norvegicus) (UniProt Q01827); assay: Inhibition of rat vesicular monoamine transporter 2 assessed as inhibition of dopamine uptake at 200 uM
[5] = Competitive inhibition of rat brain VGLUT assessed as inhibition of [3H]glutamate uptake into vesicles after 10 mins by scintillation spectrophotometry
Method in brief: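 Crude rat synaptic vesicles (50 µg aliquots) incubated in 10 mM HEPES-KOH pH 7.4, sucrose, 4 mM MgSO4, 4 mM KCl, L-aspartate. Uptake started with ATP plus Glu and [3H]Glu, 10 min at 37 °C. Compounds added from DMSO, final 0.20 nM upward. Ice-cold buffer stop, GF/C filtration, four washes, scintillation counting. Uptake without ATP or with CCCP/Trypan Blue subtracted; at least triplicate.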

[6] = species: Homo sapiens; assay: Agonist activity at mGluR (unknown origin) at 200 uM by cell-based assay
[7] = species: Homo sapiens; assay: Antagonist activity at mGluR (unknown origin) at 200 uM by cell-based assay

Compound	inhibition [2]	IC50 [3] [nM]	inhibition [4]	also measured
O=C(O)c1cc(C(=O)O)c2ccccc2n1				inhibition [1]: inactive
Nc1ccc(-c2ccc(N/N=C3\C(=O)c4c(N)cc(S(=O)(=O)O)cc4C=C3S(=O)(=O)O)c(C(F)(F)F)c2)cc1C(F)(F)F	98%	1800	inactive	
O=C1/C(=N\Nc2ccc(I)cc2Cl)C(S(=O)(=O)O)=Cc2cc(S(=O)(=O)O)ccc21	inactive			
Nc1cc(S(=O)(=O)O)cc2c1C(=O)/C(=N\Nc1ccc(Br)cc1)C(S(=O)(=O)O)=C2	33%		inactive	
Cc1cc(-c2ccc(/N=N/c3ccc4c(S(=O)(=O)O)cc(S(=O)(=O)O)c(N)c4c3O)c(C)c2)ccc1/N=N/c1ccc2c(S(=O)(=O)O)cc(S(=O)(=O)O)c(N)c2c1O [EVANS BLUE]		87		
Nc1ccc(-c2ccc(N/N=C3\C(=O)c4c(N)cc(S(=O)(=O)O)cc4C=C3S(=O)(=O)O)cc2)cc1	25%		inactive	
Nc1cc(S(=O)(=O)O)cc2c1C(=O)/C(=N\Nc1c(O)c(F)c(Br)c(F)c1F)C(S(=O)(=O)O)=C2	39%		inactive	
Nc1cc(S(=O)(=O)O)cc2c1C(=O)/C(=N\Nc1ccc(I)cc1C(F)(F)F)C(S(=O)(=O)O)=C2	83%	5800	inactive	
Cc1cc(-c2ccc(/N=N/c3c(S(=O)(=O)O)cc4cc(S(=O)(=O)O)cc(N)c4c3O)c(C)c2)ccc1/N=N/c1c(S(=O)(=O)O)cc2cc(S(=O)(=O)O)cc(N)c2c1O [TRYPAN BLUE]		50		IC50 [5]: 100 nM
Cc1cc(C(=O)O)cc(C)c1N/N=C1\C(=O)c2c(N)cc(S(=O)(=O)O)cc2C=C1S(=O)(=O)O	5%		inactive	
Cc1cc(I)ccc1N/N=C1\C(=O)c2c(N)cc(S(=O)(=O)O)cc2C=C1S(=O)(=O)O	83%	2100	inactive	Activity [6]: inactive; Activity [7]: inactive
Nc1cc(S(=O)(=O)O)cc2c1C(=O)/C(=N\Nc1c(O)c(F)c(C(=O)O)c(F)c1F)C(S(=O)(=O)O)=C2	18%		inactive	
Nc1cc(S(=O)(=O)O)cc2c1C(=O)/C(=N\Nc1ccc(I)cc1Cl)C(S(=O)(=O)O)=C2	45%		inactive	
Nc1cc(S(=O)(=O)O)cc2c1C(=O)/C(=N\Nc1ccc(C(=O)O)cc1Cl)C(S(=O)(=O)O)=C2	55%		inactive	
Nc1cc(S(=O)(=O)O)cc2cc(S(=O)(=O)O)cc(O)c12	inactive			
Nc1ccc(-c2ccc(N/N=C3\C(=O)c4c(N)cc(S(=O)(=O)O)cc4C=C3S(=O)(=O)O)c(F)c2)cc1F	74%	4800	inactive	
N=c1ccc2c(=O)/c(=N\Nc3ccc(I)cc3Cl)c(S(=O)(=O)O)cc=2/c1=N/Nc1ccc(I)cc1Cl	inactive			

Compound	inhibition [2]	IC50 [3] [nM]	inhibition [4]	also measured
COc1cc(C(=O)O)ccc1N/N=C1\C(=O)c2c(N)cc(S(=O)(=O)O)cc2C=C1S(=O)(=O)O	25%		inactive	
Nc1cc(S(=O)(=O)O)cc2c1C(=O)/C(=N\Nc1ccc(C(=O)O)cc1C(F)(F)F)C(S(=O)(=O)O)=C2	76%	6800	inactive	
O=C(O)c1cc(C(=O)O)c2cccc(O)c2n1		286000		
O=C(O)c1cc(C(=O)O)c2cc(/N=N/c3ccc(-c4ccccc4)cc3)ccc2n1		288000		
Cc1cc(Br)cc(C)c1N/N=C1\C(=O)c2c(N)cc(S(=O)(=O)O)cc2C=C1S(=O)(=O)O	77%	2100	inactive	
O=C(O)c1cc(C(=O)O)c2cc(/C=C/c3ccccc3)ccc2n1		40000		
Nc1cc(S(=O)(=O)O)cc2c1C(=O)/C(=N\Nc1c(F)c(F)c(-c3c(F)c(F)c(N)c(F)c3F)c(F)c1F)C(S(=O)(=O)O)=C2	96%	3300	inactive	
COc1cc(-c2ccc(/N=N/c3ccc4c(S(=O)(=O)O)cc(S(=O)(=O)O)c(N)c4c3O)c(OC)c2)ccc1/N=N/c1ccc2c(S(=O)(=O)O)cc(S(=O)(=O)O)c(N)c2c1O [CHICAGO SKY BLUE]		3000		
O=C1C(S(=O)(=O)O)=Cc2cc(S(=O)(=O)O)ccc2/C1=N/Nc1ccc(I)cc1Cl	inactive			
Cc1cc(-c2ccc(N/N=C3\C(=O)c4c(N)cc(S(=O)(=O)O)cc4C=C3S(=O)(=O)O)c(C)c2)ccc1N	52%		inactive	
COc1cc(Br)ccc1N/N=C1\C(=O)c2c(N)cc(S(=O)(=O)O)cc2C=C1S(=O)(=O)O	42%	> 20000	inactive	
Nc1cc(S(=O)(=O)O)cc2c1C(=O)/C(=N\Nc1ccc(C(=O)O)cc1F)C(S(=O)(=O)O)=C2	18%		inactive	
Cc1cc(C(=O)O)ccc1N/N=C1\C(=O)c2c(N)cc(S(=O)(=O)O)cc2C=C1S(=O)(=O)O	15%		inactive	
Nc1cc(S(=O)(=O)O)cc2c1C(=O)/C(=N\Nc1ccc(I)cc1F)C(S(=O)(=O)O)=C2	46%		inactive	
Nc1ccc(-c2ccc(N/N=C3\C(=O)c4c(N)cc(S(=O)(=O)O)cc4C=C3S(=O)(=O)O)c(Cl)c2)cc1Cl	88%	1600	inactive	Activity [6]: inactive; Activity [7]: inactive
Nc1cc(S(=O)(=O)O)cc2c1C(=O)/C(=N\Nc1ccc(C(=O)O)cc1)C(S(=O)(=O)O)=C2	15%		inactive	
